{"source": "ChEMBL document CHEMBL3774379", "about": "“Synthesis and biological evaluation of quinoline derivatives as potential anti-prostate cancer agents and Pim-1 kinase inhibitors” (Bioorg Med Chem, 2016)", "key": {"[1]": {"experiment": "Antiproliferative activity against human PC3 cells after 96 hrs by MTT assay", "type": "functional", "conditions": "PC-3, 96 h", "procedure,_shortened": "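PC-3 cells grown in RPMI1640 with 10% heat-inactivated FBS; seeded 2×10³ cells/well, 24 h at 37°C, 5% CO₂, then compound at various concentrations for 96 h. MTT (2 mg/mL) added for 4 h, formazan dissolved in DMSO, absorbance 570 nm. GI₅₀ from inhibition ratios versus untreated cells; three independent experiments, mean reported.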"}, "[2]": {"molecular_target": "T1, Serine/threonine-protein kinase pim-1 (Homo sapiens, UniProt P11309)", "experiment": "Inhibition of Pim1 kinase (unknown origin) using substrate S3 after 50 mins by HTRF assay"}, "[3]": {"experiment": "Cell cycle arrest in human PC3 cells assessed as cell accumulation at sub-G1 phase at 12 uM after 48 hrs by Propidium Iodide staining based flow cytometric analysis (reference value: 2.5%)", "type": "functional", "conditions": "PC-3", "procedure,_shortened": "(§1)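 PC-3 cells in six-well plates treated 0, 8, 12 or 16 μM for 24 or 48 h. Floating and adherent cells pooled, PBS-washed, fixed in ice-cold 70% ethanol at -20°C overnight, treated with 1 mg/mL RNase at 37°C for 30 min, stained with PI at 50 μg/mL final. DNA content read by flow cytometry, excitation 488 nm, emission 625 nm.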"}, "[4]": {"experiment": "Cell cycle arrest in human PC3 cells assessed as cell accumulation at sub-G1 phase at 12 uM after 24 hrs by Propidium Iodide staining based flow cytometric analysis (reference value: 1.7%)", "type": "functional", "conditions": "PC-3", "procedure,_shortened": "as §1"}, "[5]": {"experiment": "Cell cycle arrest in human PC3 cells assessed as cell accumulation at G0/G1 phase at 16 uM after 24 hrs by Propidium Iodide staining based flow cytometric analysis (reference value: 57.1%)", "type": "functional", "conditions": "PC-3", "procedure,_shortened": "as §1"}, "[6]": {"experiment": "Cell cycle arrest in human PC3 cells assessed as cell accumulation at G0/G1 phase at 12 uM after 24 hrs by Propidium Iodide staining based flow cytometric analysis (reference value: 57.1%)", "type": "functional", "conditions": "PC-3", "procedure,_shortened": "as §1"}, "[7]": {"molecular_target": "T1, Serine/threonine-protein kinase pim-1", "experiment": "Inhibition of Pim1 kinase in human PC3 cells assessed as decrease in BAD phosphorylation level at 8 to 16 uM after 24 hrs by Western blot analysis", "type": "cell-based", "conditions": "PC-3"}, "[8]": {"experiment": "Cell cycle arrest in human PC3 cells assessed as cell accumulation at G0/G1 phase at 8 uM after 48 hrs by Propidium Iodide staining based flow cytometric analysis (reference value: 57.9%)", "type": "functional", "conditions": "PC-3", "procedure,_shortened": "as §1"}, "[9]": {"experiment": "Cell cycle arrest in human PC3 cells assessed as cell accumulation at sub-G1 phase at 16 uM after 48 hrs by Propidium Iodide staining based flow cytometric analysis (reference value: 2.5%)", "type": "functional", "conditions": "PC-3", "procedure,_shortened": "as §1"}, "[10]": {"experiment": "Cell cycle arrest in human PC3 cells assessed as cell accumulation at G0/G1 phase at 8 uM after 24 hrs by Propidium Iodide staining based flow cytometric analysis (reference value: 57.1%)", "type": "functional", "conditions": "PC-3", "procedure,_shortened": "as §1"}, "[11]": {"molecular_target": "T1, Serine/threonine-protein kinase pim-1", "experiment": "Inhibition of Pim1 kinase in human PC3 cells assessed as decrease in c-Myc level at 8 to 16 uM after 24 hrs by Western blot analysis", "type": "cell-based", "conditions": "PC-3"}, "[12]": {"molecular_target": "T1, Serine/threonine-protein kinase pim-1", "experiment": "Inhibition of Pim1 kinase in human PC3 cells assessed as increase in p21 level at 8 to 16 uM after 24 hrs by Western blot analysis", "type": "cell-based", "conditions": "PC-3"}, "[13]": {"experiment": "Cell cycle arrest in human PC3 cells assessed as cell accumulation at G0/G1 phase at 16 uM after 48 hrs by Propidium Iodide staining based flow cytometric analysis (reference value: 57.9%)", "type": "functional", "conditions": "PC-3", "procedure,_shortened": "as §1"}, "[14]": {"experiment": "Cell cycle arrest in human PC3 cells assessed as cell accumulation at G2/M phase at 16 uM after 48 hrs by Propidium Iodide staining based flow cytometric analysis (reference value: 32.4%)", "type": "functional", "conditions": "PC-3", "procedure,_shortened": "as §1"}, "PC-3": {"tested_on": "PC-3", "experiment": "Induction of ERK phosphorylation in human PC3 cells at 8 to 16 uM after 24 hrs by Western blot analysis", "type": "cell-based"}, "[15]": {"experiment": "Cell cycle arrest in human PC3 cells assessed as cell accumulation at sub-G1 phase at 8 uM after 24 hrs by Propidium Iodide staining based flow cytometric analysis (reference value: 1.7%)", "type": "functional", "conditions": "PC-3", "procedure,_shortened": "as §1"}, "[16]": {"molecular_target": "T1, Serine/threonine-protein kinase pim-1", "experiment": "Inhibition of Pim1 kinase in human PC3 cells assessed as decrease in 4E-BP1 phosphorylation level at 8 to 16 uM after 24 hrs by Western blot analysis", "type": "cell-based", "conditions": "PC-3"}, "[17]": {"experiment": "Cell cycle arrest in human PC3 cells assessed as cell accumulation at G2/M phase at 16 uM after 24 hrs by Propidium Iodide staining based flow cytometric analysis (reference value: 32%)", "type": "functional", "conditions": "PC-3", "procedure,_shortened": "as §1"}, "[18]": {"experiment": "Cell cycle arrest in human PC3 cells assessed as cell accumulation at G2/M phase at 12 uM after 48 hrs by Propidium Iodide staining based flow cytometric analysis (reference value: 32.4%)", "type": "functional", "conditions": "PC-3", "procedure,_shortened": "as §1"}, "[19]": {"experiment": "Cell cycle arrest in human PC3 cells assessed as cell accumulation at G2/M phase at 8 uM after 24 hrs by Propidium Iodide staining based flow cytometric analysis (reference value: 32%)", "type": "functional", "conditions": "PC-3", "procedure,_shortened": "as §1"}, "[20]": {"experiment": "Cell cycle arrest in human PC3 cells assessed as cell accumulation at G2/M phase at 12 uM after 24 hrs by Propidium Iodide staining based flow cytometric analysis (reference value: 32%)", "type": "functional", "conditions": "PC-3", "procedure,_shortened": "as §1"}, "[21]": {"experiment": "Cell cycle arrest in human PC3 cells assessed as cell accumulation at G0/G1 phase at 12 uM after 48 hrs by Propidium Iodide staining based flow cytometric analysis (reference value: 57.9%)", "type": "functional", "conditions": "PC-3", "procedure,_shortened": "as §1"}, "[22]": {"molecular_target": "T1, Serine/threonine-protein kinase pim-1", "experiment": "Inhibition of Pim1 kinase in human PC3 cells assessed as increase in p27 level at 8 to 16 uM after 24 hrs by Western blot analysis", "type": "cell-based", "conditions": "PC-3"}, "[23]": {"experiment": "Cell cycle arrest in human PC3 cells assessed as cell accumulation at sub-G1 phase at 8 uM after 48 hrs by Propidium Iodide staining based flow cytometric analysis (reference value: 2.5%)", "type": "functional", "conditions": "PC-3", "procedure,_shortened": "as §1"}, "[24]": {"experiment": "Cell cycle arrest in human PC3 cells assessed as cell accumulation at G2/M phase at 8 uM after 48 hrs by Propidium Iodide staining based flow cytometric analysis (reference value: 32.4%)", "type": "functional", "conditions": "PC-3", "procedure,_shortened": "as §1"}, "[25]": {"experiment": "Cell cycle arrest in human PC3 cells assessed as cell accumulation at sub-G1 phase at 16 uM after 24 hrs by Propidium Iodide staining based flow cytometric analysis (reference value: 1.7%)", "type": "functional", "conditions": "PC-3", "procedure,_shortened": "as §1"}}, "note": "The source made the active and inactive calls. No cut-off for these calls is given here.", "data": [{"smiles": "Oc1cccc2ccc(Oc3ccccn3)nc12", "values": [{"measurement": "GI50", "setting": "[1]", "result": "> 30", "unit": "µM"}]}, {"smiles": "c1ccc(Nc2ccc3ccccc3n2)nc1", "values": [{"measurement": "IC50", "setting": "[2]", "result": "> 10", "unit": "µM"}, {"measurement": "GI50", "setting": "[1]", "result": "> 30", "unit": "µM"}]}, {"smiles": "COc1ccc(Cl)c2ccc(Nc3ccccn3)nc12", "values": [{"measurement": "GI50", "setting": "[1]", "result": 29.2, "unit": "µM"}]}, {"smiles": "Oc1ccc(Br)c2ccc(Oc3ccccn3)nc12", "values": [{"measurement": "GI50", "setting": "[1]", "result": "> 30", "unit": "µM"}]}, {"smiles": "Oc1cccc2ccc(Nc3cc(Cl)ccn3)nc12", "values": [{"measurement": "GI50", "setting": "[1]", "result": 2.81, "unit": "µM"}]}, {"smiles": "Oc1ccc(Cl)c2ccc(Oc3ccccn3)nc12", "values": [{"measurement": "GI50", "setting": "[1]", "result": "> 30", "unit": "µM"}]}, {"smiles": "Clc1ccnc(Nc2ccc3ccccc3n2)c1", "values": [{"measurement": "GI50", "setting": "[1]", "result": "> 30", "unit": "µM"}]}, {"smiles": "COc1cccc2ccc(Nc3cc(Cl)ccn3)nc12", "values": [{"measurement": "GI50", "setting": "[1]", "result": 11.8, "unit": "µM"}]}, {"smiles": "COc1cccc2ccc(Nc3cc(C)ccn3)nc12", "values": [{"measurement": "GI50", "setting": "[1]", "result": 3.82, "unit": "µM"}]}, {"smiles": "Oc1ccc(Cl)c2ccc(Sc3ccccn3)nc12", "values": [{"measurement": "GI50", "setting": "[1]", "result": 10.2, "unit": "µM"}]}, {"smiles": "Oc1ccc(Cl)c2ccc(Nc3ccccn3)nc12", "values": [{"measurement": "Activity", "setting": "[3]", "result": 27.7, "unit": "%"}, {"measurement": "Activity", "setting": "[4]", "result": 10.4, "unit": "%"}, {"measurement": "Activity", "setting": "[5]", "result": 48.1, "unit": "%"}, {"measurement": "Activity", "setting": "[6]", "result": 64.5, "unit": "%"}, {"measurement": "inhibition", "setting": "[7]", "result": "Dose-dependent effect"}, {"measurement": "Activity", "setting": "[8]", "result": 52.9, "unit": "%"}, {"measurement": "Activity", "setting": "[9]", "result": 52.6, "unit": "%"}, {"measurement": "Activity", "setting": "[10]", "result": 65.2, "unit": "%"}, {"measurement": "Activity", "setting": "[11]", "result": "Dose-dependent effect"}, {"measurement": "inhibition", "setting": "[12]", "result": "Dose-dependent effect"}, {"measurement": "Activity", "setting": "[13]", "result": 31, "unit": "%"}, {"measurement": "Activity", "setting": "[14]", "result": 11, "unit": "%"}, {"measurement": "Activity", "setting": "PC-3", "result": "Active"}, {"measurement": "Activity", "setting": "[15]", "result": 2.9, "unit": "%"}, {"measurement": "inhibition", "setting": "[16]", "result": "Dose-dependent effect"}, {"measurement": "Activity", "setting": "[17]", "result": 13.9, "unit": "%"}, {"measurement": "Activity", "setting": "[18]", "result": 20, "unit": "%"}, {"measurement": "Activity", "setting": "[19]", "result": 19.3, "unit": "%"}, {"measurement": "Activity", "setting": "[20]", "result": 17.3, "unit": "%"}, {"measurement": "Activity", "setting": "[21]", "result": 44.4, "unit": "%"}, {"measurement": "inhibition", "setting": "[22]", "result": "Dose-dependent effect"}, {"measurement": "Activity", "setting": "[23]", "result": 13.1, "unit": "%"}, {"measurement": "IC50", "setting": "[2]", "result": 0.75, "unit": "µM"}, {"measurement": "GI50", "setting": "[1]", "result": 1.29, "unit": "µM"}, {"measurement": "Activity", "setting": "[24]", "result": 25, "unit": "%"}, {"measurement": "Activity", "setting": "[25]", "result": 31.5, "unit": "%"}]}, {"smiles": "Oc1ccc(Cl)c2ccc(Nc3cc(Cl)ccn3)nc12", "values": [{"measurement": "GI50", "setting": "[1]", "result": 25.5, "unit": "µM"}]}, {"smiles": "Cc1ccnc(Nc2ccc3ccccc3n2)c1", "values": [{"measurement": "GI50", "setting": "[1]", "result": 26.7, "unit": "µM"}]}, {"smiles": "Cc1ccnc(Nc2ccc3c(Cl)ccc(O)c3n2)c1", "values": [{"measurement": "GI50", "setting": "[1]", "result": 10.2, "unit": "µM"}]}, {"smiles": "COc1ccc(Cl)c2ccc(Nc3cc(Cl)ccn3)nc12", "values": [{"measurement": "GI50", "setting": "[1]", "result": "> 30", "unit": "µM"}]}, {"smiles": "Cc1ccnc(Nc2ccc3cccc(O)c3n2)c1", "values": [{"measurement": "GI50", "setting": "[1]", "result": 5.84, "unit": "µM"}]}, {"smiles": "Oc1ccc(Br)c2ccc(Sc3ccccn3)nc12", "values": [{"measurement": "GI50", "setting": "[1]", "result": 10.2, "unit": "µM"}]}, {"smiles": "COc1cccc2ccc(Nc3ccccn3)nc12", "values": [{"measurement": "GI50", "setting": "[1]", "result": 7.47, "unit": "µM"}]}, {"smiles": "CN1CCC(CNc2ccc3ncc(-c4cccc(OC(F)(F)F)c4)n3n2)CC1", "note": "[SGI-1776]", "values": [{"measurement": "GI50", "setting": "[1]", "result": 4.86, "unit": "µM"}]}, {"smiles": "Oc1cccc2ccc(Sc3ccccn3)nc12", "values": [{"measurement": "IC50", "setting": "[2]", "result": "> 10", "unit": "µM"}, {"measurement": "GI50", "setting": "[1]", "result": 20.9, "unit": "µM"}]}, {"smiles": "Oc1cccc2ccc(Nc3ccccn3)nc12", "values": [{"measurement": "GI50", "setting": "[1]", "result": 2.6, "unit": "µM"}]}, {"smiles": "COc1ccc(Cl)c2ccc(Nc3cc(C)ccn3)nc12", "values": [{"measurement": "GI50", "setting": "[1]", "result": "> 30", "unit": "µM"}]}]}
